Most compounds without a hit are left out; they make up all but 1.9% or so of the library.
Runt-SMMHC FRET: inhibitors of human RUNX1 Runt domain binding to CBFb-SMMHC. inhibition, % at 20 µM. AID 1434. actives 0.74% (n = 220,000). Cerulean-Runt/Venus-CBFb-SMMHC FRET ratio 530/480, 1 h;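 active means mean inhibition across duplicate retests at 20 µM reaching about 50%, limit read from the data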;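 further: inhibitors lower the FRET ratio by blocking Runt binding to CBFb-SMMHC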
Target sequence (Q01196 whole entry, looked up, the tested form may be a part): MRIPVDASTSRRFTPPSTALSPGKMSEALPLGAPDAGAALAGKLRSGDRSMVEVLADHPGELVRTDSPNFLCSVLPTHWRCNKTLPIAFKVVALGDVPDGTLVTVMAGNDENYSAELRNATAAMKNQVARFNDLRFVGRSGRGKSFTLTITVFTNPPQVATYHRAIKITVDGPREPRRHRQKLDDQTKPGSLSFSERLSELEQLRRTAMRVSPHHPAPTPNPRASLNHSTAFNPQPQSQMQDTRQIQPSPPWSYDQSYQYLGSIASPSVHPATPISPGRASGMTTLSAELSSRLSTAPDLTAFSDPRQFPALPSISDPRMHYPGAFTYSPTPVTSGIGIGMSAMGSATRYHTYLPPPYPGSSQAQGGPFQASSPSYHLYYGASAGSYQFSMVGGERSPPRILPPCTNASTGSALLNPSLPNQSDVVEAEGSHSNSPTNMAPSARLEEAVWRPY
Target sequence (Q13951 whole entry, looked up, the tested form may be a part): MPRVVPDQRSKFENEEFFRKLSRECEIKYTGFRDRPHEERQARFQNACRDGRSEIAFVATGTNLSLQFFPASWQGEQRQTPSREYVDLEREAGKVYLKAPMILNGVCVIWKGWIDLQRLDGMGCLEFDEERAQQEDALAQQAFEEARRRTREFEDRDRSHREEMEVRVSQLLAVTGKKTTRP
Tb hexokinase: blocks Trypanosoma brucei hexokinase 1 activity. recombinant TbHK1, G6PDH-coupled NADH A340. inhibition, % at 10 µM. actives 0.11% (n = 220,000). AID 1430;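 active means inhibition of 50% or more in the single-dose primary screen; inactive means inhibition below 50%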
Runt-CBFb FRET: inhibitors of human RUNX1 Runt domain binding to CBFb. Cerulean-Runt/Venus-CBFb FRET ratio 530/480, 1 h. inhibition, % at 20 µM. actives 0.46% (n = 220,000). AID 1496;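 active means inhibition over about 50% at 20 µM in the single-dose screen, limit read from the data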
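test system = Cerulean-Runt domain fusion protein, energy donor | probe or stimulus = Venus-CBFb binding partner, 100 nM | incubation = two 1 h room-temperature incubations shielded from light | detection = fluorescence energy transfer, 422 nm excitation, 530/480 nm emission | measure = loss of energy transfer signal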
Hck-Nef inh: inhibitors of human Hck kinase activated by Nef | inhibition, % at 20 µM | actives 0.68% (n = 220,000) | AID 463187 | Recombinant Hck-YEEI plus Nef, Z-Lyte FRET kinase assay;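 active means Hck-Nef kinase inhibition above about 50%, limit read from the data; inactive means inhibition below that limit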
RanGTP-Imp inh: inhibitors of RanGTP-importin-beta interaction, primary screen, biochemical, FRET, CFP-Ran, YFP-importin-beta, homogeneous; cell-free CFP-Ran/YFP-importin-beta FRET ratio; actives 1.1% (n = 300,000); inhibition, % (test concentration not listed);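 active means more than half of the replicate wells show a fall in the fluorescence ratio signal beyond about 16%, limit read from the data, passing the limit was not always enough; inconclusive means exactly half of the replicate wells pass the set limit; inactive means fewer than half of replicates pass the limit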
A number is an active result; 0 = inactive; ? = inconclusive; - = no result shown.

SMILES	Runt-SMMHC FRET	Tb hexokinase	Runt-CBFb FRET	Hck-Nef inh	RanGTP-Imp inh
COC(=O)c1ccc2c(=O)n(CCCCCC(=O)NCc3ccccc3)c(=O)[nH]c2c1	0	0	0	0	0
Nc1c(C(=O)NCCN2CCOCC2)c2nc3ccccc3nc2n1CCc1ccccc1	0	0	73.7	0	85.1
COCCn1c(=N)c(S(=O)(=O)c2ccc(Br)cc2)cc2c(=O)n3ccccc3nc21	-	-	-	-	119
Cc1ccccc1Cn1nc(C)c(NC(=O)c2cc3nc(-c4ccco4)cc(C(F)(F)F)n3n2)c1C	0	0	0	0	-
O=C(Nc1cccc(Cl)c1)c1cc(N=Nc2ccc([N+](=O)[O-])cc2Cl)ccc1O	0	0	0	83	0
O=C(COC(=O)C1CCN(S(=O)(=O)c2ccccc2C(F)(F)F)CC1)NCc1ccc(F)cc1	0	0	0	0	0
Nc1cc(N)nc(SCc2cc(=O)oc3cc4c(cc23)CCC4)n1	0	0	0	0	31
O=c1nc2n(Cc3ccccc3)c3ccccc3cc-2c(=O)[nH]1	82	0	63	0	89
CC1=C(C(=O)OCC2CCCO2)C(c2ccncc2)C2=C(CC(C)(C)CC2=O)N1 (centres undefined)	86	0	0	0	?
CC(C)[C@H](CO)Nc1nc(NCc2ccc(S(N)(=O)=O)cc2)c2ncn(C(C)C)c2n1	0	0	0	0	0
CCOc1ccc(C(=O)C2CCN(C(=O)c3ccccc3C(=O)O)CC2)cc1	0	0	0	0	0
CCOC(=O)N1CCN(C(=O)/C=C/c2ccc(C(C)(C)C)cc2)CC1	-	-	-	-	28
COc1ccc(Nc2nc3ccc(C)cc3cc2C#N)c(OC)c1	0	0	0	0	0
CCc1cc2c(CN(C)Cc3ccccc3F)cc(=O)oc2cc1O	-	-	-	-	54
Cn1c(=O)c(C(=O)COC(=O)c2cc(-c3ccco3)nc3ccccc23)c(N)n(CC2CC2)c1=O	0	0	0	50.7	0
O=C(O)c1cc(-c2ccco2)nn1-c1ccc(Cl)cc1	0	0	0	0	0
CCN(CC)c1ccc(C(=S)NCc2ccccc2)cc1	0	0	0	0	?
CC(C)(C)c1ccc(Cn2nc(CC(=O)O)c3ccccc3c2=O)cc1	0	0	0	0	0
COc1ccc(C2/C(=C(/O)c3ccc4c(c3)CC(C)O4)C(=O)C(=O)N2Cc2cccnc2)cc1 (centres undefined)	-	-	-	-	0
Cc1ccc(NC(=O)CN2C(=O)S/C(=C/c3ccc(-c4cccc(C(=O)O)c4)o3)C2=O)cc1	0	0	0	0	-
N#Cc1cc2ccc(N3CCOCC3)cc2cc1C#N	0	0	0	0	35
O=c1cc(N2CCN(c3ccccc3)CC2)[nH]c(=O)n1Cc1ccc(F)cc1	0	0	0	0	0
CCS(=O)(=O)N1Cc2ccccc2CC1C(=O)Nc1ccc(F)cc1 (centres undefined)	80.2	0	0	0	0
Clc1ccsc1-c1csc(-c2cccnc2)n1	0	0	0	0	37.5
NNC(=O)c1ccc(CSc2n[nH]c(=O)[nH]c2=O)cc1	0	0	0	0	0
SMILES	Runt-SMMHC FRET	Tb hexokinase	Runt-CBFb FRET	Hck-Nef inh	RanGTP-Imp inh
Cc1ccccc1NC(=O)c1cn2c(nc3ccccc32)c(C#N)c1C	81	0	0	0	0
Cc1ccc(NC(=O)CN2C(=O)/C(=C3\SC(=S)N(C4CCS(=O)(=O)C4)C3=O)c3ccccc32)cc1 (centres undefined)	0	0	0	97	-
COc1ccc(Nc2nc(-c3cccs3)nc3ccccc23)cc1S(=O)(=O)N1CCOCC1	-	-	-	-	0
N#Cc1ccccc1NC1=CC(=O)CCC1	0	0	0	0	58
COc1ccccc1NC1CCCCC1NS(=O)(=O)c1ccccc1 (centres undefined)	-	-	-	-	0
CCOC(=O)C1=C(C)NC2=C(C(=O)CC(C)(C)C2)C1c1ccc(N(C)C)cc1 (centres undefined)	0	0	0	0	0
O=C(CC(=O)Nc1cccc(F)c1)Nc1cccc(F)c1	-	-	-	-	0
Cc1ccc(C(=O)O)cc1-c1ccc(/C=C2/NC(=O)N(c3ccccc3)C2=O)o1	0	0	0	0	20
Cc1ncc(CO)c(/C=N/NC(=O)c2ccc(O)cc2)c1O	63	0	0	0	44
COc1ccc(CN(CC(=O)NCc2ccc(F)cc2)C(=O)CCC(=O)Nc2cc(C)ccn2)cc1	-	-	-	-	0
CCn1nc(NC(=O)C2CCCO2)c2cc3cc(C)ccc3nc21 (centres undefined)	0	0	0	0	44
Cc1ccc2[nH]c(=O)c(C(c3nnnn3Cc3ccccc3)N3CCc4ccccc43)cc2c1 (centres undefined)	0	0	0	0	20
COc1nc(N)c(S(=O)(=O)c2ccccc2)cc1C#N	99	0	0	0	0
O=C(CN1C(=O)COc2ccc(S(=O)(=O)N3CCCCC3)cc21)NCc1ccc(F)cc1	-	-	-	-	51
Cc1cccn2c(=O)c3cc(C(=O)NC4CCCCC4)c(=N)n(Cc4ccccc4)c3nc12	-	-	-	-	186
CCOc1ccc(C(C)=O)cc1CSc1nc2nc(C)cc(C)n2n1	0	0	0	0	0
O=S(=O)(O)c1cc(O)c2c(O)c(N=Nc3cc(Cl)ccc3O)c(S(=O)(=O)O)cc2c1	-	-	-	-	57
Cc1ccc(C)c(-n2c3nc(=O)n(C)c(=O)c-3cc3ccccc32)c1	81	0	0	0	133
Cc1c2ccccc2nc2c(F)c(N(C)C)c(F)c(F)c12	0	0	0	0	0
N#Cc1cccc(C#N)c1NCC1CCCO1 (centres undefined)	-	-	-	-	0
CCOc1ccc(N(C(C)C(=O)N2CCOCC2)S(C)(=O)=O)cc1 (centres undefined)	-	-	-	-	0
CCOCCCNC(=S)N1CCCN(c2nc3cc(C)c(C)cc3cc2C#N)CC1	52	0	0	0	58
C=CCN1C(=O)/C(=C2/Sc3ccccc3N2CCCS(=O)(=O)O)SC1=S	65	0	66	0	45
COc1ccc(C2=Nc3nc(-c4ccccc4)cn3C(c3ccc(OC)cc3)C2)cc1 (centres undefined)	0	0	0	0	28
C=CCNC(=S)NNC(=O)c1cccc(Br)c1	0	0	0	0	0
SMILES	Runt-SMMHC FRET	Tb hexokinase	Runt-CBFb FRET	Hck-Nef inh	RanGTP-Imp inh
CCN1C=C(C(=O)OC)C(c2cccc(C)c2)C(C(=O)OC)=C1	61	0	0	66	0
CC(=O)NS(=O)(=O)c1ccc(NS(=O)(=O)c2ccc(F)cc2)cc1	0	0	89.3	0	0
Cc1ccc(/C=C/C(=O)O)cc1S(=O)(=O)N1CCc2ccccc21	-	-	-	-	0
C=CCn1c2ccccc2c(=O)c2cc(C#Cc3ccsc3)ccc21	-	-	-	-	24
O=c1oc2ccccc2cc1-c1nc(-c2cccs2)cs1	0	0	0	0	0
CCOc1ccc(C2C(C#N)=C(N)N3C(=C2C#N)Sc2ccccc23)cc1 (centres undefined)	0	-	0	-	?
O=[N+]([O-])c1ncccc1OCc1ccc(Br)cc1F	-	-	-	-	0

Screens from PubChem BioAssay.
